System: MS2 coat protein
Assay: apparent Kd, MS2 coat protein; higher = weaker binding; RNA-MaP array; FMN 200 µM where present
Summary of the method: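 Designs were transcribed by stalled E. coli RNA polymerase on Illumina sequencing-chip clusters. They were titrated with SNAP-549-labelled MS2 coat protein from 0.7 or 1.5 nM, doubling to 3 µM, without and then with constant ligand. Buffer: 100 mM Tris-HCl pH 7.5, 80 mM KCl, 4 mM MgCl2, BSA, DTT, yeast tRNA, Tween-20. Green signal was normalised to red-channel RNA signal and control-cluster median Fmax. Apparent Kd is the median of filtered per-cluster binding-curve fits.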

[1] = designed as: ON switch for flavin mononucleotide, no ligand
[2] = ligand present: flavin mononucleotide, designed as: ON switch for flavin mononucleotide
[3] = designed as: OFF switch for flavin mononucleotide, no ligand
[4] = ligand present: flavin mononucleotide, designed as: OFF switch for flavin mononucleotide

Row | Sequence | apparent Kd [1] [nM] | apparent Kd [2] [nM] | apparent Kd [3] [nM] | apparent Kd [4] [nM]
1 | UCCAAACUUGGACUUGGUGGUGCAUAGGAUAUCCUUGGACAUGAGGAUCACCCAUGUACAACUGUGGAGAAGGGUGCAGGGCCU | 427 | 91.3 | – | –
2 | GUUAUAAAGGUAGGAUAUUGUAUUAUAAUUAAAUAAGAAGGAUCUCACAUGAGGAUCACCCAUGUAAGAGGAUCACCCAUGUAU | – | – | 9.63 | 8.14
3 | CUGAGCUGAGGAUAUACAUGAGGAUCACCCAUGUUAAGCAGCUAGCGUAAAAGCAGAUGUAGAAGGCAGUUCGG | – | – | 18.9 | 20.3
4 | AUCGUGUUAGGAUAUGCAUGUCGCUGGGUAGCUAGCGAUAGGCAGAAGGAACAUGAGGAUCACCCAUGUUCGGG | – | – | 158 | 78
5 | CUUAAACAUGAGGAUCACCCAUGUCAGGAUAUGAUACUAUGUACUUCGGUACAUAGUAUCAGAAGGGAUAUGAA | – | – | 49 | 64.8
6 | AGCUACGUUUCGUAGCAGUGUCAUCGAGAAGGCUCAGAUACAUGAGGAUCACCCAUGUUAACAUGGGAGGAUAUCGAUGAUACA | 65.3 | 8.4 | – | –
7 | AUCAGCUCGUCAGGAUAUACGACACUGCGUCAGCAGUGUGGUAAGAUCACAUGAGGAUCACCCAUGUAGAAGGGACGAGCUGAU | – | – | 6.87 | 28.1
8 | UUGGACGUCGUCGGAUAUGUAGGAUAUUCCUACAUGAGGAUCACCCAUGUUGACAUGGAAGAAGGACAGAAGGACGAUGUCCAU | 83 | 4.6 | – | –
9 | UUAAUUAUACAAGGAUAUCUAUCCUUAUCAAGACUUACAUGAGGAUCACCCAUGUUAAUAUAAUUAGAGAAGGUGUAAAUACAG | 17.4 | 24.1 | – | –
10 | UGUACUAUAAGGUUAAUUGUAUAUUGAGAAGGCAUACACAUGAGGAUCACCCAUGUAACAUGGAAUGAGGAUAUCAUUAUGUAC | 17.3 | 14.4 | – | –
11 | CGAGAGGCAGGAUAUAGUAUUUGCGACAUGAGGAUCACCCAUGUAUAUACAGUCGCUCCGUUAGAAGGGCCAUUUC | – | – | 22.8 | 33.2
12 | GUCCGGCGUGUAGGAUAUGGAUCCGAUUAGGAUCCAGAAGGACAUGAGGAUCACCCAUGUACAUGUAAACAGUCAUCACCGGAC | – | – | 6.4 | 7.41
13 | AUCAGCUCGUCAGGAUAUACGUCACUGCGUCAGCAGUGUGGUAAGAUCACAUGAGGAUCACCCAUGUAGAAGGGACGGGCUGAU | – | – | 13.8 | 253
14 | AUUAUAUAGUUAGGAUAUUGAUUAUUAUUUUAACAUGAGGAUCACCCAUGUAGCCUUAUGUAUAACAAGAAGGAACAUUUAUUA | – | – | 114 | 132
15 | GGAUGACAAAGUCAUCCAAUUCGAACAUGAGGAUCACCCAUGUAGGAUAUGCUUCUCAAAGAGAAGCAGAAGGACAUGUGCUUU | – | – | 32.8 | 182
16 | AAUCCACAUGAGGAUCACCCAUGUCAGGAUAUCGCGCGCGCGUUUUCGGUCUUUCGCGCGAGAAGGGACGACUG | – | – | 16.1 | 18.8
17 | GUGUACAGAGGAUAUACAUAAGCUAGGAAACUAGCAUCUUCACAUGAGGAUCACCCAUGUAGAAGGCUGUACAC | – | – | 19.8 | 78.5
18 | UCCAGACAUGAGGAUCACCCAUGUGAGGAUAUGAUGCGAUCGUCGAAAGACGAUAGCAUCAGAAGGCACGUAUG | – | – | 33.7 | 48.3
19 | ACGCGUUGGGAGAAGGUACUUUAAUUAGGUUACACAUGAGGAUCACCCAUGUAAGGAUAUCCCAUCGUGUAAUAUUAUACAGCA | – | – | 8.06 | 7.39
20 | GACUGCCGAGGAUAUACAUGAGGAUCACCCAUGUGCUUCAGCAUUUUUUGAUGCAUGGGUAGAAGGCGGUAGUU | – | – | 453 | 326
21 | GGAAAACAUGAGGAUCACCCAUGUGAGGAUAUCGAUGUCCAACCCAAAGUGCGGGACUCGAGAAGGCACUUGGA | – | – | 45.7 | 31.5
22 | AGCUGGUGACAGCAAGAAGUUUAACAUGAGGAUCACCCAUGUAGAAGGCUGUACGGUUACCGUACAGAGGAUAUACAUAGAAAG | – | – | 43.7 | 57.5
23 | UUAGUCAUGUAAGGAUAUCCGAUGCGAAGCGUUGGAGAAGGUACAUGAGGAUCACCCAUGUUCUGCGUCUGAGUACAGAUGCUA | – | – | 494 | 174
24 | AUCAGCUCGUCAGGAUAUACGUCACUGCGUCAGCGGUGUGGUAAGAUCACAUGAGGAUCACCCAUGUAGAAGGGACGAGCUGAU | – | – | 13.6 | 232
25 | AUUGUAGUUGUGAGGAUAUCGUUGAUUUUUUGAAACGAGAAGGCACAUGAGGAUCACCCAUGUUAGUUGUUGGU | – | – | 84 | 212
26 | GCAGGAUAAGUCAGGAUAUACCUAUGGAUACAUAGGUAGAAGGGACAUGAGGAUCACCCAUGUUACUCGCCUGC | – | – | 12.6 | 23.6
27 | GGUGGCGACGAGAAGGUUCACACAUGAGGAUCACCCAUGUAUGACAUGAGGAUCACCCAUGUAAGGGAGGAUAUUGGAUUUACC | – | – | 92.8 | 91.4
28 | ACCAAUGGAGGAUAUACAUGAGGAUCACCCAUGUUUAUCCUACAUAGGUGAAAAACAUGUAGAAGGCCAUUGGA | – | – | 14.8 | 13.2

Row | Sequence | apparent Kd [1] [nM] | apparent Kd [2] [nM] | apparent Kd [3] [nM] | apparent Kd [4] [nM]
29 | CCGCUAAAUGGAGGAUAUGGAGCCUUAUUGGCUCCAGAAGGUCAAAACAUGAGGAUCACCCAUGUGCGGCGGUCUAAUGACCGA | 186 | 50.2 | – | –
30 | GGGUACAUCGGAGGAUAUCAUGAAAAUACAUGAGGAUCACCCAUGUCGAUGGAGACAUCGGAGAUUGAGAAGGCCGAUGUACCG | 11.9 | 6.01 | – | –
31 | GGGCGUGAAGGAUAUACAUGAGGAUCACCCAUGUGGGAGGAGAGUGGUGAGGAGGCUGGUAGAAGGUCAGGAGG | – | – | 39.1 | 32.9
32 | AACUAGCUAGGAUAUACAUGAGGAUCACCCAUGUAAAAAAAAAAAAAAAGAUUUAUAUGUAGAAGGAGCUAGUA | – | – | 40.1 | 65.8
33 | CGCUGUCUCGCAGGAUAUGCAUUGGAUUACAAUGCAGAAGGGCGAUUACAUGAGGAUCACCCAUGUGUUGACAGUGAAGAAGAU | 113 | 25.5 | – | –
34 | CGGCGCUGUCGAGAGGAUAUGCGGUGACGGACAUGAGGAUCACCCAUGUUAGCGAUAGCGUUACGGUAGAAGGCUCUACAGUCGC | 76.8 | 15.4 | – | –
35 | AAGAGUGCAGGAUAUACUUGUUAGGACGGUUGGAUGAUUUGACAUGAGGAUCACCCAUGUAGAAGGGCAGAGAG | – | – | 155 | 129
36 | ACAUGAUAUGUAGGAUAUCACAUUAAUUGUUUUAUAAUUGUAUUUUGGAUUUGAGAAGGACAUUUACAUGAGGAUCACCCAUGU | – | – | 15.6 | 12.3
37 | CCCGGCGUGUCGCUACGCCGAGAGCAGGAUAUUCCGCCGUGAUCUACAUGAGGAUCACCCAUGUGGAAGAAGGGCUACACAAAA | – | – | 14.2 | 122
38 | AAAGCAACAUGAGGAUCACCCAUGUAGGAUAUCGCUAUUGUAAUCAUGAAACAUGAUUACAAUAGCGAGAAGGACAUAUGCUGG | – | – | 21.7 | 23.3
39 | GGAGAACAUGAGGAUCACCCAUGUGGAUGGGCGCUAGGAUAUGCGAGAGGGUGGAGAGAAGCAGAAGGAGUGGAUA | 62.2 | 54.5 | – | –
40 | CAGCCCUGAGGAUAUCUCAUCUCGCACAUGAGGAUCACCCAUGUUCUUCUCUGGGUUUCGAGAGAAGGCAGGCCUC | – | – | 586 | 434
41 | UAUACUAGAUAGGAUAUACUUUAUUUUUUUUUCGUAGAAGGAUCUACAUGAGGAUCACCCAUGUUAACAGCAGU | – | – | 74.1 | 53.9
42 | GACAUGAGGAUCACCCAUGUCCUUCCAGAAGGCUGGCGCGCGAAACCUAAAUCAGUUCCGGGCACAGAGGAUAUGGGCAGUUGG | 67.2 | 14.3 | – | –
43 | CAUUAACAUGAGGAUCACCCAUGUGAGGAUAUGAUAUUACUAGGACGGCUGUAAUCAAUCAGAAGGCACAUCUU | – | – | 20.4 | 44.5
44 | UGGUCAUGAUCAGGAUAUUAACAUGGGCUACAUUAAGAAGGGAUAGUGAGAUACGAACUGAACGACAUGAGGAUCACCCAUGUA | 44.8 | 34.3 | – | –
45 | UUACUAUAACAGAAGGGUAGAUAGUAUAUAGAUGCAGGAUAUGUUACAUGAGGAUCACCCAUGUUUCACCCACAUGAGGAUCAC | – | – | 32 | 70.3
46 | UGAUAGGACAGAGGAUAUACGUGCUGGAGAUACUAGCAAAGUAUCUCGACAUGAGGAUCACCCAUGUAGAAGGCUGUCCUAUCU | – | – | 25.2 | 89.4
47 | GGGCCGGUGGAGAAGGAGCUUACGAAACGUAGGCUAGGAUAUCCACAUGAGGAUCACCCAUGUGGGAAUAUCUGAUUUUCACAG | – | – | 4.4 | 4.48
48 | AAAUAUAAGCGAGGAUAUAUACAUGAGGAUCACCCAUGUCCCAUGUCAUGAGCAUCAGCCAUGUAGUAGAAGGCGCACAUGAGG | – | – | 100 | 53.5
49 | CAGUACUGAGGAUAUACAUGAGGAUCACCCAUGUGCUUUAGCUAGGAUACUAGCAUUAGUAGAAGGCAGUACUG | – | – | 12.3 | 21.5
50 | ACAUGAGGAUCACCCAUGUUAAACGAGGAUAUAUGACUGCACAUGAGGUUCACCCAUGUUCUGCCGUAGAAGGUGUAAAUAAUU | 43.3 | 42.8 | – | –
51 | GUCAGCUCGUGAGGAUAUACAACCCUGCUUCGGCAGUGUAUUAAGAUCACAUGAGGAUCACCCAUGUAGAAGGCACGAGCUGAU | – | – | 10.3 | 146
52 | AAGUAUAGAGGAUAUAGUAGGUACAACAUGAGGAUCACCCAUGUUCUUCAUAACGUAUUUCUAGAAGGCUGAUAAA | – | – | 156 | 353
53 | UGGGAGCGAUAGAAGGCCGGGUUUCACAUGAGGAUCACCCAUGUGCGGGCCCUCUGUUGAAGGCUGGAGGAUAUAUCGUGCGGA | – | – | 14.5 | 7.39
54 | GGACAUAAAGUCAGGAUAUUAAGGCGACCACGCGAUGAGAAGGGACAUGAGGAUCACCCAUGUGAUUCGCAUCA | – | – | 115 | 101
55 | GGGCCGUAGUAGAAGGGAUAUACGAUUGGUAUAUCAGGAUAUACAUGAGGAUCACCCAUGUUCUAACAGUGAUAGUCCUCCCUA | – | – | 23 | 54.8
